Values after ≈ are worked out from the molar mass of the structure shown.
Key:
Staphylococcus aureus = test: Antibacterial activity against Staphylococcus aureus after 24 hrs by broth dilution method; type: functional
Outline: (§1)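 NCCLS broth dilution in 96-well microtitre plates. Inoculum adjusted with sterile saline to 1.0×10^5 c.f.u./ml. Compounds dissolved in DMSO, with a broth-plus-DMSO solvent control. Incubated 24 h at 37 °C. MIC is the lowest concentration without visible growth. For MBC, clear wells were plated on Mueller Hinton agar for 24 h at 37 °C; MBC is the lowest concentration with no colonies. Duplicates, repeated three times; values in μg/ml.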

Escherichia coli = test: Antibacterial activity against Escherichia coli after 24 hrs by broth dilution method; type: functional; outline: as §1
HepG2 = test: Cytotoxicity against human HepG2 cells after 48 hrs by sulforhodamine B assay; type: functional, cell-based; conditions: HepG2, 48 h
Outline: (§2)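 SRB assay. Cells seeded at 10⁴ cells/well and left 24 h to attach. Exposed to 0, 1, 2.5, 5 and 10 μg/ml for 48 h at 37 °C in humidified 5% CO₂. Fixed with trichloroacetic acid and stained 30 min with 0.4% SRB in 1% acetic acid. Washed with 1% acetic acid; bound dye extracted with Tris EDTA and absorbance read. IC50 taken from surviving fraction versus concentration curves.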

HCT-116 = test: Cytotoxicity against human HCT116 cells after 48 hrs by sulforhodamine B assay; type: functional, cell-based; conditions: HCT-116, 48 h; outline: as §2

Row | MIC (Staphylococcus aureus) | MIC (Escherichia coli) | Structure (SMILES) | MBC (Staphylococcus aureus) | MBC (Escherichia coli) | IC50 (HepG2) | IC50 (HCT-116)
1 | 100 µg/mL (≈ 306 µM) | 50 µg/mL (≈ 153 µM) | O=[N+]([O-])c1ccc(-c2nnc3n2N=C(c2ccccc2)CS3)o1 | 200 µg/mL (≈ 611 µM) | 200 µg/mL (≈ 611 µM) |  | 
2 | 25 µg/mL (≈ 69.1 µM) | 25 µg/mL (≈ 69.1 µM) | O=[N+]([O-])c1ccc(-c2nnc3n2N=C(c2ccc(Cl)cc2)CS3)o1 | 200 µg/mL (≈ 553 µM) | 200 µg/mL (≈ 553 µM) |  | 
3 | 50 µg/mL (≈ 134 µM) | 25 µg/mL (≈ 67.1 µM) | O=[N+]([O-])c1ccc(C2=Nn3c(nnc3-c3ccc([N+](=O)[O-])o3)SC2)cc1 | 100 µg/mL (≈ 269 µM) | 200 µg/mL (≈ 537 µM) |  | 
4 | 25 µg/mL (≈ 68.2 µM) | 50 µg/mL (≈ 136 µM) | O=[N+]([O-])c1ccc(-c2nnc3n2NC(c2ccc([N+](=O)[O-])s2)S3)o1 (stereo unspecified) | 200 µg/mL (≈ 546 µM) | 200 µg/mL (≈ 546 µM) |  | 
5 | 50 µg/mL (≈ 140 µM) | 25 µg/mL (≈ 70 µM) | COc1ccc(C2=Nn3c(nnc3-c3ccc([N+](=O)[O-])o3)SC2)cc1 | 200 µg/mL (≈ 560 µM) | 200 µg/mL (≈ 560 µM) |  | 
6 |  |  | COc1cccc2c1C(=O)c1c(O)c3c(c(O)c1C2=O)C[C@@](O)(C(=O)CO)C[C@@H]3O[C@H]1C[C@H](N)[C@H](O)[C@H](C)O1 [DOXORUBICIN] |  |  | 5.5 µg/mL (≈ 10.1 µM) | 3.73 µg/mL (≈ 6.86 µM)
7 | 25 µg/mL (≈ 72.2 µM) | 25 µg/mL (≈ 72.2 µM) | O=[N+]([O-])c1ccc(-c2nnc3sc(Nc4ccc(F)cc4)nn23)o1 | 50 µg/mL (≈ 144 µM) | 100 µg/mL (≈ 289 µM) | 11.3 µg/mL (≈ 32.6 µM) | 8.91 µg/mL (≈ 25.7 µM)
8 | 25 µg/mL (≈ 61.5 µM) | 25 µg/mL (≈ 61.5 µM) | O=[N+]([O-])c1ccc(-c2nnc3n2N=C(c2ccc(Br)cc2)CS3)o1 | 200 µg/mL (≈ 492 µM) | 200 µg/mL (≈ 492 µM) |  | 
9 | 25 µg/mL (≈ 89.2 µM) | 25 µg/mL (≈ 89.2 µM) | CCNc1nn2c(-c3ccc([N+](=O)[O-])o3)nnc2s1 | 100 µg/mL (≈ 357 µM) | 200 µg/mL (≈ 714 µM) |  | 
10 | 25 µg/mL (≈ 82.2 µM) | 25 µg/mL (≈ 82.2 µM) | O=[N+]([O-])c1ccc(-c2nnc3n2NC(c2ccc[nH]2)S3)o1 (stereo unspecified) | 200 µg/mL (≈ 657 µM) | 200 µg/mL (≈ 657 µM) |  | 
11 | 25 µg/mL (≈ 81.1 µM) | 25 µg/mL (≈ 81.1 µM) | CCCCNc1nn2c(-c3ccc([N+](=O)[O-])o3)nnc2s1 | 200 µg/mL (≈ 649 µM) | 100 µg/mL (≈ 324 µM) |  | 
12 | 25 µg/mL (≈ 76.1 µM) | 50 µg/mL (≈ 152 µM) | O=[N+]([O-])c1ccc(-c2nnc3sc(Nc4ccccc4)nn23)o1 | 50 µg/mL (≈ 152 µM) | 100 µg/mL (≈ 305 µM) | 4.23 µg/mL (≈ 12.9 µM) | 4.38 µg/mL (≈ 13.3 µM)
13 | 50 µg/mL (≈ 220 µM) | 25 µg/mL (≈ 110 µM) | Nn1c(S)nnc1-c1ccc([N+](=O)[O-])o1 | 200 µg/mL (≈ 880 µM) | 200 µg/mL (≈ 880 µM) |  | 
14 | 25 µg/mL (≈ 81.9 µM) | 25 µg/mL (≈ 81.9 µM) | O=[N+]([O-])c1ccc(-c2nnc3n2NC(c2ccco2)S3)o1 (stereo unspecified) | 200 µg/mL (≈ 655 µM) | 200 µg/mL (≈ 655 µM) |  | 
15 | 25 µg/mL (≈ 71.4 µM) | 25 µg/mL (≈ 71.4 µM) | O=[N+]([O-])c1ccc(-c2nnc3n2NC(c2ccc([N+](=O)[O-])o2)S3)o1 (stereo unspecified) | 200 µg/mL (≈ 571 µM) | 200 µg/mL (≈ 571 µM) |  | 
16 | 25 µg/mL (≈ 70.2 µM) | 25 µg/mL (≈ 70.2 µM) | CCc1ccc(Nc2nn3c(-c4ccc([N+](=O)[O-])o4)nnc3s2)cc1 | 50 µg/mL (≈ 140 µM) | 50 µg/mL (≈ 140 µM) | 3.78 µg/mL (≈ 10.6 µM) | 6.65 µg/mL (≈ 18.7 µM)
17 | 25 µg/mL (≈ 77.8 µM) | 50 µg/mL (≈ 156 µM) | O=[N+]([O-])c1ccc(-c2nnc3n2NC(c2cccs2)S3)o1 (stereo unspecified) | 200 µg/mL (≈ 622 µM) | 200 µg/mL (≈ 622 µM) |  | 

Row | Structure (SMILES) | MIC (Staphylococcus aureus) | MIC (Escherichia coli) | MBC (Staphylococcus aureus) | MBC (Escherichia coli) | IC50 (HepG2) | IC50 (HCT-116)
18 | CC1(C)S[C@@H]2[C@H](NC(=O)[C@H](N)c3ccccc3)C(=O)N2[C@H]1C(=O)O [AMPICILLIN] | 25 µg/mL (≈ 71.5 µM) | 12.5 µg/mL (≈ 35.8 µM) | 50 µg/mL (≈ 143 µM) | 25 µg/mL (≈ 71.5 µM) |  | 
